Measured values from ChEMBL document CHEMBL1139309, “Novel fluorinated pseudopeptides as proteasome inhibitors” (Bioorg Med Chem Lett, 2009).
pIC50: −log10 of the molar value. Active and inactive are the calls of the source. No cut-off for these calls is given here.

Columns and labels:
[1] = (§1) Inhibition of chymotrypsin-like activity of rabbit 20S proteasome; set-up: species or system Oryctolagus cuniculus
Outline: (§2)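 Rabbit 20S proteasome was run at 37 °C, pH 7.5, for 45 min, with and without compound (0.1–200 µM). Fluorogenic substrates were Suc-LLVY-AMC for chymotrypsin-like activity and Z-LLE-βNA for post-acid activity. Buffer was 20 mM Tris, 1 mM DTT, 10% glycerol and 0.02% (w/v) SDS. IC50 or % inhibition at 100 µM is the mean of three experiments.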

[2] = (§3) Inhibition of trypsin-like activity of rabbit 20S proteasome; set-up: species or system Oryctolagus cuniculus
Outline: (§4)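 Trypsin-like activity of rabbit 20S proteasome was followed by Boc-LRR-AMC hydrolysis over 45 min at 37 °C, with and without compound (0.1–200 µM). Buffer was pH 7.5 20 mM Tris, 1 mM DTT and 10% glycerol, with no SDS. Values are IC50 or % inhibition at 100 µM, as means of three experiments.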

[3] = (§5) Inhibition of post-acid activity of rabbit 20S proteasome; set-up: species or system Oryctolagus cuniculus; outline: as §2
[4] = molecular target: T1, Calpain-1 catalytic subunit (Homo sapiens) (UniProt P07384); experiment: Inhibition of calpain 1
T1 sequence (whole entry): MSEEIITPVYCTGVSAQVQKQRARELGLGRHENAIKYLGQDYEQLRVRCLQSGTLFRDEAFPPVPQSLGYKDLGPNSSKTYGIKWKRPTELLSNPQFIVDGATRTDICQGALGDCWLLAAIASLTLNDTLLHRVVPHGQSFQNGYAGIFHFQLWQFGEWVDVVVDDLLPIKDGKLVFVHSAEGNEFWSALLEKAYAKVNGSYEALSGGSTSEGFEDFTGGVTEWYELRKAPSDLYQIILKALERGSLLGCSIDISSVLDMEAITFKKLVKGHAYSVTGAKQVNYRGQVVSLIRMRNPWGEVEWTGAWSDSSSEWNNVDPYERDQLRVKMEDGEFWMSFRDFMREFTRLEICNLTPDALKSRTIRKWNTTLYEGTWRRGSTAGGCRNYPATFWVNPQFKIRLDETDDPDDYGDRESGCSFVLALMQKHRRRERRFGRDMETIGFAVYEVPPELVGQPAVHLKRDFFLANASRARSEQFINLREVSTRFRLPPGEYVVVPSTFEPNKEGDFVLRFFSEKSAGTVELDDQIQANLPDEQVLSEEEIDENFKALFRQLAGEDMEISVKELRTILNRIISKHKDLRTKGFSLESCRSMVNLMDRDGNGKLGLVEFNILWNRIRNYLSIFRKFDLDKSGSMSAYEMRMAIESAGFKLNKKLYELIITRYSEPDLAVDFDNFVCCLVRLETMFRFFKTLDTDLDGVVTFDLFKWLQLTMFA
Outline: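 Purified calpain I was assayed at 37 °C with Suc-LLVY-AMC substrate in 50 mM Tris–HCl (pH 7.2), 10 mM DTT and 2 mM CaCl2.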

HeLa = experiment: Inhibition of chymotrypsin-like activity of 20S proteasome in human HeLa cells at 50 uM after 1.5 hrs by chemiluminescent assay
[5] = molecular target: Cathepsin B (Homo sapiens) (UniProt P07858); experiment: Inhibition of CTSB
Outline: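 Cathepsin B was assayed at 37 °C using Z-RR-AMC substrate in 352 mM KH2PO4 (pH 6), 48 mM NaHPO4, 1 mM EDTA and 1 mM DTT.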

Oryctolagus cuniculus [6] = species on record: Oryctolagus cuniculus; experiment: as §1; outline: as §2
Oryctolagus cuniculus [7] = species on record: Oryctolagus cuniculus; experiment: as §3; outline: as §4
Oryctolagus cuniculus [8] = species on record: Oryctolagus cuniculus; experiment: Inhibition of trypsin-like activity of rabbit 20S proteasome at 100 uM; outline: as §4
Oryctolagus cuniculus [9] = species on record: Oryctolagus cuniculus; experiment: as §5; outline: as §2

pIC50 [1]	pIC50 [2]	pIC50 [3]	Activity [4]	Activity [5]	Activity (Oryctolagus cuniculus [6])	Activity (Oryctolagus cuniculus [7])	inhibition (Oryctolagus cuniculus [8]) [%]	Activity (Oryctolagus cuniculus [9])	Structure (SMILES)	inhibition (HeLa) [%]
5.80	5.08	5.57	inactive	inactive					COC(=O)[C@H](Cc1ccccc1)NC(=O)CC(NNC(=O)[C@H](CCCCN)NC(=O)Cc1cccc(Oc2ccccc2)c1)C(F)(F)F (mixture of isomers)	20
		3.70			inactive	inactive			COC(=O)[C@H](Cc1ccccc1)NC(=O)CC(NNC(=O)[C@H](CCCCNC(=O)OCc1ccccc1)NC(=O)Cc1cccc(Oc2ccccc2)c1)C(F)(F)F (mixture of isomers)	
4.49		5.22	inactive	inactive			30		COC(=O)[C@H](Cc1ccccc1)NC(=O)CC(NNC(=O)[C@H](CCCCN)NC(=O)OC(C)(C)C)C(F)(F)F (mixture of isomers)	
					inactive			inactive	COC(=O)[C@H](Cc1ccccc1)NC(=O)CC(NNC(=O)[C@H](CCCCNC(=O)OCc1ccccc1)NC(=O)OC(C)(C)C)C(F)(F)F (mixture of isomers)	
4.07		4.14							COC(=O)[C@H](Cc1ccccc1)NC(=O)CC(NNC(=O)[C@H](Cc1ccc(OC)c(OC)c1)NC(=O)Cc1cccc(Oc2ccccc2)c1)C(F)(F)F (mixture of isomers)	
5.23	5.36		inactive	inactive				inactive	COC(=O)[C@H](Cc1ccccc1)NC(=O)CC(NNC(=O)[C@@H](N)CCCCNC(=O)OCc1ccccc1)C(F)(F)F (mixture of isomers)	
						inactive		inactive	COC(=O)[C@H](Cc1ccccc1)NC(=O)CC(NNC(=O)Cc1cccc(Oc2ccccc2)c1)C(F)(F)F (mixture of isomers)	
